ChEMBL document CHEMBL4004871, “Impact of androstane A- and D-ring inversion on 17β-hydroxysteroid dehydrogenase type 3 inhibitory activity, androgenic effect and metabolic stability” (Bioorg Med Chem, 2017)
The source made the active and inactive calls. The rule behind the calls is not given here.

What was measured:
[1] = molecular target: T1, 17-beta-hydroxysteroid dehydrogenase type 3 (Homo sapiens) (UniProt P37058); test: Inhibition of 17-beta-HSD3 (unknown origin) expressed in human LNCaP cells using [14C]-4-androstene-3,17-dione as substrate assessed as reduction of [14C]-testosterone level at 0.1 to 1 uM after 1 hr by TLC method; type: cell-based
T1 sequence (whole entry): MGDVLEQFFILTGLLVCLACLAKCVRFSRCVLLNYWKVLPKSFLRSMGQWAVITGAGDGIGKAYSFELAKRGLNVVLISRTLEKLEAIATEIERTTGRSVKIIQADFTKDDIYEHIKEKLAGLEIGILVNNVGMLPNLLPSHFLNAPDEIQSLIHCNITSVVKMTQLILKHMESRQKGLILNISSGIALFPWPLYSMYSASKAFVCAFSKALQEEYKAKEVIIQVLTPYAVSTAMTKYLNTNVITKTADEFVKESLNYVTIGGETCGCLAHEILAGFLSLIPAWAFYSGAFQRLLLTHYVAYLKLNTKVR
In short: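 LNCaP cells stably transfected with 17β-HSD3, grown in RPMI-1640 with 10% FBS and hygromycin; hygromycin omitted for assay. 10,000 cells/well plated, incubated 2 days, then 15 nM [14C]-4-androstene-3,17-dione added with inhibitor in DMSO (final 0.05%).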

[2] = molecular target: T2, Androgen receptor (Homo sapiens, UniProt P10275); test: Androgenic activity at AR in human LAPC4 cells assessed as cell growth at 0.5 uM after 3 days by MTS method relative to control; type: cell-based; settings: 72 h
T2 sequence (P10275 whole entry): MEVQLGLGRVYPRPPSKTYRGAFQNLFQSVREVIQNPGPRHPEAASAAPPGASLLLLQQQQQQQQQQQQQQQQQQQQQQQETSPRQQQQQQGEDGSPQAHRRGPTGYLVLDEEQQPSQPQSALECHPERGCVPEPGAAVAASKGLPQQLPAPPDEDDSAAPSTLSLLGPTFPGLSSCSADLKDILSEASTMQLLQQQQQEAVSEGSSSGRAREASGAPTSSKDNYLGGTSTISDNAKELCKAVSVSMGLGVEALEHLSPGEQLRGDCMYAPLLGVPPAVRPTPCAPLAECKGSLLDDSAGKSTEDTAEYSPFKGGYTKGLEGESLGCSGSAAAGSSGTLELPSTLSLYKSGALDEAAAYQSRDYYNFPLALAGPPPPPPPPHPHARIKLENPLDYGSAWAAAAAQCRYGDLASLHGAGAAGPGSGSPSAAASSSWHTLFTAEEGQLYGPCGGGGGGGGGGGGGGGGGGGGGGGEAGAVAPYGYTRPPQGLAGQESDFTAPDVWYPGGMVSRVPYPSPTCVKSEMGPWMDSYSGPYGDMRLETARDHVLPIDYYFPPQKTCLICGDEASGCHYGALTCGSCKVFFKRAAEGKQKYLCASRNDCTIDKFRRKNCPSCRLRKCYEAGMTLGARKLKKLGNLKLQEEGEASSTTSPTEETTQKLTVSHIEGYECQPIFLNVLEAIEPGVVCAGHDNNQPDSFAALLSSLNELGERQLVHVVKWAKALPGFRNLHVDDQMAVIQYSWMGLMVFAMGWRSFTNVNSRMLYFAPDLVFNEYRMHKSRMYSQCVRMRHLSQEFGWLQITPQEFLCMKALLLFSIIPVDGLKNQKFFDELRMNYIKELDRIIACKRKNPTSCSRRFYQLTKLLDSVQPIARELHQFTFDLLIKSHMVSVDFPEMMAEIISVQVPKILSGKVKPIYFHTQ
In short: (§1)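 LAPC-4 (AR+) cells, cultured in RPMI-1640 with FBS, L-glutamine and insulin, were switched to medium with 5% dextran-coated charcoal treated FBS. 10,000 cells/well, triplicate, were pre-incubated 24 h at 37 °C, then given compound diluted from DMSO stock for 3 days; vehicle DMSO controls. Growth read by MTS, expressed as % proliferation minus basal 100%.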

[3] = Metabolic stability in human liver microsomes assessed as parent compound remaining at 10 uM after 1 hr by HPLC-MS analysis; type: ADME, microsome; settings: read-out: Stability
In short: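 Human liver microsomes (40 μg) were incubated with 10 μM substrate for 1 h at 37 °C, with or without 10 mM NADPH, in 50 mM Tris plus 10 mM MgCl₂. MeOH-quenched, centrifuged supernatants from 2 assays pooled for HPLC-MS with UV at 190 nm. % remaining = AUC with NADPH / AUC without NADPH × 100; mean of 4 independent experiments.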

[4] = molecular target: T2, Androgen receptor; test: Androgenic activity at AR in human LAPC4 cells assessed as cell growth at 1 uM after 3 days by MTS method relative to control; type: cell-based; settings: 72 h; in short: as §1
[5] = molecular target: T2, Androgen receptor; test: Androgenic activity at AR in human LAPC4 cells assessed as cell growth at 0.1 uM after 3 days by MTS method relative to control; type: cell-based; settings: 72 h; in short: as §1
[6] = molecular target: T3, 17-beta-hydroxysteroid dehydrogenase type 3 (Homo sapiens, UniProt P37058); test: Inhibition of 17-beta-HSD3 (unknown origin) expressed in human LNCaP cells using [14C]-4-androstene-3,17-dione as substrate assessed as reduction of [14C]-testosterone level after 1 hr by TLC method
T3 sequence (P37058 whole entry): T1 sequence (whole entry)

| SMILES | inhibition [1] | Activity [2] | remaining at 1 h, 10 µM [3] | Activity [4] | Activity [5] | IC50 [6] |
| --- | --- | --- | --- | --- | --- | --- |
| C[C@]12CC[C@@H](O)C[C@@H]1CC[C@@H]1[C@@H]2CC[C@@]2(C)C(=O)CC[C@@H]12 | inactive |  |  |  |  |  |
| C[C@@H]1CN(S(=O)(=O)c2ccccc2C(F)(F)F)[C@@H](C)CN1C[C@@]1(O)CC[C@@]2(C)[C@@H](CC[C@@H]3[C@@H]2CC[C@@]2(C)C(=O)CC[C@@H]32)C1 |  | 61.6% | 29.4% | 51% | 76.3% | 1.09 µM |
| C[C@@H]1CN(S(=O)(=O)c2ccccc2C(F)(F)F)[C@@H](C)CN1C (relative stereo) | inactive |  |  |  |  |  |
| C[C@@H]1CN(S(=O)(=O)c2ccccc2C(F)(F)F)[C@@H](C)CN1C[C@]1(O)CC[C@@]2(C)[C@H](CC[C@@H]3[C@@H]2CC[C@@]2(C)C(=O)CC[C@@H]32)C1 |  | 72.3% | 16.6% | 28.2% | 87.2% | 0.15 µM |
| C[C@]12CC[C@H](O)C[C@H]1CC[C@@H]1[C@@H]2CC[C@@]2(C)C(=O)CC[C@@H]12 | inactive |  |  |  |  |  |
| C[C@@H]1CN(S(=O)(=O)c2ccccc2C(F)(F)F)[C@@H](C)CN1C[C@@]1(O)CC[C@@]2(C)[C@@H](CC[C@@H]3[C@@H]2CC[C@]2(C)C(=O)CC[C@@H]32)C1 |  | 48% |  | 33% | 96% | 0.11 µM |
